The values that follow come from ChEMBL document CHEMBL1137866, “N-(1-Benzylpyrrolidin-3-yl)arylbenzamides as potent and selective human dopamine D4 antagonists” (Bioorg Med Chem Lett, 2004).

pIC50, pKi: −log10 of the molar value. Activity calls are given as the source filed them. The calls are words filed in the database; no cut-off is given here.

For experiment [1], the target named is T1, Adrenergic receptor alpha-1 (Rattus norvegicus, UniProt P15823+P23944+P43140).
T1 sequence (P15823 whole entry): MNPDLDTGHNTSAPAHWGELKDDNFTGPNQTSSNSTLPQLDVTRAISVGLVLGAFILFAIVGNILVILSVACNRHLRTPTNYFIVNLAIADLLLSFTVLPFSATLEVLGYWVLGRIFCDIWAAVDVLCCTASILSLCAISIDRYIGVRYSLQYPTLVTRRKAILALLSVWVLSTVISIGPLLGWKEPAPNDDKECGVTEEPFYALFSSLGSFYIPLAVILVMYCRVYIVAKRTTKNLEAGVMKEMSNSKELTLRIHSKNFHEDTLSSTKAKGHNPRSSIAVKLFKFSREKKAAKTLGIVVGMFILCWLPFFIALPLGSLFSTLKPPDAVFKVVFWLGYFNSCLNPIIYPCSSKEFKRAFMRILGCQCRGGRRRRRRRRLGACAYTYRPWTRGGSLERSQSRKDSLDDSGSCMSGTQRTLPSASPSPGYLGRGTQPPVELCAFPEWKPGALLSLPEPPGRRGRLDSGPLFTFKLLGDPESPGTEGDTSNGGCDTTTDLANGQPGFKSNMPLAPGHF
T1 sequence (P23944 whole entry): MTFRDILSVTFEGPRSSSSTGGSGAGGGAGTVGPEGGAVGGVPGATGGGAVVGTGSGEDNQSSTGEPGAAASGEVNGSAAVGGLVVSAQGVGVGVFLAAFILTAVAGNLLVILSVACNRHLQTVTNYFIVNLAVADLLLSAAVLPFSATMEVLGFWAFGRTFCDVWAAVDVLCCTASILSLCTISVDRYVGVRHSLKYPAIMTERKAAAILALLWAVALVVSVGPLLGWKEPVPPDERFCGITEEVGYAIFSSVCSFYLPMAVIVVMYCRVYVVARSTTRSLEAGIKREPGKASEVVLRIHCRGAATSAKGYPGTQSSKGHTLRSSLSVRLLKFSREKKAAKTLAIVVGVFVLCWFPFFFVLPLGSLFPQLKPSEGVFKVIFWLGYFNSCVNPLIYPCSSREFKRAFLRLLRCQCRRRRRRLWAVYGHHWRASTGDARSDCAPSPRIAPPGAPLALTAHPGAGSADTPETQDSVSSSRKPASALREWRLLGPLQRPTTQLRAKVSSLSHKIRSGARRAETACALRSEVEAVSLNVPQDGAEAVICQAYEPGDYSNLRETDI
T1 sequence (P43140 whole entry): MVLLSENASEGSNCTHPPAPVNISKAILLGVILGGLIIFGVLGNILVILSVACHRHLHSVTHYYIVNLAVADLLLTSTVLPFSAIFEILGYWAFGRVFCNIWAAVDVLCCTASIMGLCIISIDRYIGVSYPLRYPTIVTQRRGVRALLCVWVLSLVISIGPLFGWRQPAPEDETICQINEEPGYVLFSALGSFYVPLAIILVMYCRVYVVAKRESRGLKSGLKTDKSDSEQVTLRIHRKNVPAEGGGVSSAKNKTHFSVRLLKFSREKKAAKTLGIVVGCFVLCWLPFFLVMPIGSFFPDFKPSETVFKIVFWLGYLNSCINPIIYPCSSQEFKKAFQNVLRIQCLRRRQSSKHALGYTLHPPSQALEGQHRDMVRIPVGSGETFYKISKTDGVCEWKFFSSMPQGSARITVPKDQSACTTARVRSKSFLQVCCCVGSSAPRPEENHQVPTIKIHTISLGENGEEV
Briefly: Binding affinity towards Alpha-1 adrenergic receptor using 7-methoxy-[3H]-prazosin as radioligand in rat frontal cortex tissue. In kind it is tissue-based. Summed up: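 Rat frontal cortex tissue as α1 receptor source, 7-methoxy-[3H]-prazosin as radioligand, clozapine as reference. Ki obtained by Cheng–Prusoff transformation; mean of at least two determinations ± SEM.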

The target of experiment [2] is T2, D(4) dopamine receptor (Homo sapiens, UniProt P21917).
T2 sequence (P21917 whole entry): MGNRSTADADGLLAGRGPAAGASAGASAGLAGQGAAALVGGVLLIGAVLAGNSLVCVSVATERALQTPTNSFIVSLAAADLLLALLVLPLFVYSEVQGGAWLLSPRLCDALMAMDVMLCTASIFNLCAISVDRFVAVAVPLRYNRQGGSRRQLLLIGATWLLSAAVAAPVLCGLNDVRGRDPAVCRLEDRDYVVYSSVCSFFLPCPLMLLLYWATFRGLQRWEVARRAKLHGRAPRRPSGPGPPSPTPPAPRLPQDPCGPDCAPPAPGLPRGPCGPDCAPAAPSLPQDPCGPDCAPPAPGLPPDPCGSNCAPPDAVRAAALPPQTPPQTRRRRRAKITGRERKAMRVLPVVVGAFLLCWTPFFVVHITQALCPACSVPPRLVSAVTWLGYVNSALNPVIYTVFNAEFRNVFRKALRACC
Briefly: Ability to displace [3H]spiperone from human Dopamine receptor D4.2 stably transfected in human embryonic kidney […] cells. In a few lines: (§1)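 Radioligand binding on stably transfected cell lines: hD4 (D4.2 subtype) in HEK […] cells and hD2 (short isoform) in GH4C1 rat pituitary cells. Ki derived by Cheng–Prusoff transformation, reported as mean of at least two determinations ± SEM.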

In experiment [3] the target is T3, D(2) dopamine receptor (Homo sapiens, UniProt P14416). As to the kind of experiment: Ability to displace [3H]spiperone from human Dopamine receptor D2S stably transfected in GH4C1 (rat pituitary) cells. The class given is cell-based, Pituitary gland cell. In a few lines: as §1
T3 sequence (P14416 whole entry): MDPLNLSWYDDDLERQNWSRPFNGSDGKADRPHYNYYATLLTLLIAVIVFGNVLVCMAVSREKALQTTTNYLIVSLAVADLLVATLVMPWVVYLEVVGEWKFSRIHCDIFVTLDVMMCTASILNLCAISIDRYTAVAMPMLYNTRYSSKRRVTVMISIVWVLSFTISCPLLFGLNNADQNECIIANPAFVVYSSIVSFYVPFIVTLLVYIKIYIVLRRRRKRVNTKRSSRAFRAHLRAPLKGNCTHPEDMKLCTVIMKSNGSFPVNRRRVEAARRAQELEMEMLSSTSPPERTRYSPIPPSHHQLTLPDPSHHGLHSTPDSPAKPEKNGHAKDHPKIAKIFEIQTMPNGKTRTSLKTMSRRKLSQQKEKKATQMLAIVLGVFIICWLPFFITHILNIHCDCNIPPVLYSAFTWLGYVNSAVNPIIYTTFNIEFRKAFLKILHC
Experiment [4] has as its target T4, D(4) dopamine receptor (Homo sapiens) (UniProt P21917).
T4 sequence (whole entry): T2 sequence (P21917 whole entry)
As to the kind of experiment: Inhibition of [3H]spiperone binding to human Dopamine receptor D4.2 stably transfected in human embryonic kidney […] cells at 100 nM.

Experiment [5] has as its target T5, Adrenergic receptor alpha-1 (Rattus norvegicus) (UniProt P15823+P23944+P43140). Briefly: Inhibition of 7-methoxy-[3H]-prazosin binding to Alpha-1 adrenergic receptor in rat frontal cortex tissue at 100 nM.
Experiment [6] has as its target T3, D(2) dopamine receptor. Briefly: Inhibition of [3H]spiperone binding to human Dopamine receptor D2S stably transfected in GH4C1 (rat pituitary) cells at 100 nM. Particulars: Pituitary gland cell.
The target in experiment [7] is T5, Adrenergic receptor alpha-1 (Rattus norvegicus). As to the kind of experiment: Inhibition of 7-methoxy-[3H]-prazosin binding to Alpha-1 adrenergic receptor in rat frontal cortex tissue at 100 nM; IA denotes inactive.
For experiment [8], the target named is T3, D(2) dopamine receptor. As to the kind of experiment: Inhibition of [3H]spiperone binding to human Dopamine receptor D2S stably transfected in GH4C1 (rat pituitary) cells at 100 nM; IA denotes inactive. Particulars: Pituitary gland cell.
For experiment [9], the target named is T2, D(4) dopamine receptor. As to the kind of experiment: Inhibitory concentration required to reverse the dopamine inhibition of forskolin-stimulated adenyl cyclase activity in CHO cells stably expressing hD4 receptor. In kind it is functional, cell-based.

Take `O=C(N[C@H]1CCN(Cc2ccccc2)C1)c1ccc(-c2cccs2)cc1`: the Ki (usually the dissociation constant of the complex between target and ligand, obtained from inhibition or displacement) in experiment [1] is reported as 1200 nM. Moreover, the pKi (as a rule, the negative decadic logarithm of the Ki, by convention in mol/L) on D(4) dopamine receptor [2] is 8.52; at D(2) dopamine receptor [3], 6.01.
For the compound `O=Cc1ccc(-c2ccc(C(=O)NC3CCN(Cc4ccccc4)C3)cc2)cc1` (configuration not stated), the figures for the pKi on D(4) dopamine receptor [2] and on D(2) dopamine receptor [3] were 7.15 and 5.43, respectively.
As for `O=C(NC1CCN(Cc2ccccc2)C1)c1cccc(-c2ccccc2)c1` (configuration not stated), the pKi was 8.40 at D(4) dopamine receptor [2] and 6.82 at D(2) dopamine receptor [3].
With `CN(C(=O)c1ccc(-c2ccsc2)cc1)[C@H]1CCN(Cc2ccccc2)C1`, the inhibition – broadly, how much of the control response was suppressed – in experiment [4] was 40%; in experiment [5], 0.29%; on D(2) dopamine receptor [6] it was 7.4%.
Regarding `CSc1ccc(-c2ccc(C(=O)NC3CCN(Cc4ccccc4)C3)cc2)cc1` (configuration not stated), the values for the pKi at D(4) dopamine receptor [2] and at D(2) dopamine receptor [3] were 7.77 and 5.40, respectively.
The like results for `O=C(NC1CCN(Cc2ccccc2)C1)c1ccc(-c2ccsc2)cc1` (configuration not stated) were, in that order, 8.70 and 5.92.
On to `O=C(N[C@@H]1CCN(Cc2ccccc2)C1)c1ccc(-c2cccs2)cc1`, for which the Ki in [1] was determined as 330 nM. In addition, the pKi on D(4) dopamine receptor [2] is 7.62; on D(2) dopamine receptor [3], 5.82.
Taken in the same sequence, the figures for `O=C(N[C@H]1CCN(Cc2ccccc2)C1)c1cccc(-c2cccs2)c1` were 160 nM, 8.82 and 7.22.
For `O=C(NC1CCN(Cc2ccccc2)C1)c1ccc(-c2ccc(Cl)cc2)cc1` (configuration not stated), the pKi is 8.30 on D(4) dopamine receptor [2] and 5.59 at D(2) dopamine receptor [3].
`O=S(=O)(N[C@H]1CCN(Cc2ccccc2)C1)c1ccc(-c2cccs2)cc1` registered an inhibition in [4] of 13%. The inhibition entry (in [7]; on D(2) dopamine receptor [8]) was “inactive” each time.
Regarding `Nc1cccc(-c2ccc(C(=O)NC3CCN(Cc4ccccc4)C3)cc2)c1` (configuration not stated), the pKi on D(4) dopamine receptor [2] is 7.62; at D(2) dopamine receptor [3], 5.30.
On to `O=C(NC1CCN(Cc2ccccc2)C1)c1ccc(-c2ccc(F)cc2)cc1` (configuration not stated), for which the pKi on D(4) dopamine receptor [2] was 8.10; on D(2) dopamine receptor [3], 6.92.
In the case of `O=C(N[C@H]1CCN(Cc2ccccc2)C1)c1cccc(-c2ccsc2)c1`, in experiment [1], the Ki turned out to be 140 nM. Besides, the negative-log Ki (pKi) on D(4) dopamine receptor [2] is 8.70; at D(2) dopamine receptor [3] it was 7.15.
For the compound `O=C(N[C@@H]1CCN(Cc2ccccc2)C1)c1ccc(-c2ccsc2)cc1`, the Ki in experiment [1] is on record as 170 nM. Also, the pKi on D(4) dopamine receptor [2] is 7.74; on D(2) dopamine receptor [3] it was 6.05.
`O=C(N[C@H]1CCN(Cc2ccccc2)C1)c1ccc(-c2ccsc2)cc1` had a Ki in [1] of 610 nM. The pKi at D(4) dopamine receptor [2] was 8.70; on D(2) dopamine receptor [3], 6.00.
Take `O=C(NC1CCN(Cc2ccccc2)C1)c1ccc(-c2cccc(F)c2)cc1` (configuration not stated): the negative logarithm of the Ki (pKi) is 7.77 on D(4) dopamine receptor [2] and 5.40 on D(2) dopamine receptor [3].
The like results for `O=Cc1ccccc1-c1ccc(C(=O)NC2CCN(Cc3ccccc3)C2)cc1` (configuration not stated) were, in that order, 7.44 and 5.51.
Taken in the same sequence, the figures for `O=C(NC1CCN(Cc2ccccc2)C1)c1ccc(-c2cccs2)cc1` (configuration not stated) were 8.52 and 6.08.
Taken in the same sequence, the figures for `O=C(NC1CCN(Cc2ccccc2)C1)c1ccc(-c2ccc(C(F)(F)F)cc2)cc1` (configuration not stated) were 7.77 and 5.10.
`O=C(N[C@@H]1CCN(Cc2ccccc2)C1)c1cccc(-c2ccsc2)c1` returned a Ki in experiment [1] of 170 nM. For the same compound, the pKi is 8.47 on D(4) dopamine receptor [2] and 7.03 at D(2) dopamine receptor [3].
Turning to `O=C(NC1CCN(Cc2ccccc2)C1)c1ccc(-c2ccccc2)cc1` (configuration not stated), the pIC50 (in general, the IC50 on a negative log10 scale, so that one unit is a factor of ten) on D(4) dopamine receptor [9] is 5.82. The pKi on D(4) dopamine receptor [2] was 8.52; at D(2) dopamine receptor [3] it was 6.22.
